Results reported in ChEMBL document CHEMBL3745688, “Discovery of novel hybrids of diaryl-1,2,4-triazoles and caffeic acid as dual inhibitors of cyclooxygenase-2 and 5-lipoxygenase for cancer therapy” (Eur J Med Chem, 2016).

How the values were obtained:
[1] = system: A549; experiment: Cell cycle arrest in human A549 cells assessed as accumulation at G2 phase at 5 uM after 72 hrs by propidium iodide staining based flow cytometry (reference value: 3.88%); format: functional
[2] = system: A549; experiment: Induction of apoptosis in human A549 cells assessed as necrotic cells at 5 uM after 72 hrs by annexinV-APC/7-AAD staining based flow cytometry (reference value: 0.41%); format: functional
[3] = Antiproliferative activity against human PC3 cells after 72 hrs by MTT assay; format: functional, cell-based; conditions: PC-3, 72 h
How it was run: (§1)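 Cells seeded at 5×10^4/well, grown 24 h at 37 °C in 5% CO₂, then exposed to compounds dissolved in DMSO at a range of concentrations for 72 h. MTT (5 mg/mL in PBS) added for 4 h, then OD read at 570 nm. IC50 taken from dose-response curves, mean ± S.D. of three independent experiments.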

[4] = system: A549; experiment: Cell cycle arrest in human A549 cells assessed as accumulation at G2 phase at 25 uM after 72 hrs by propidium iodide staining based flow cytometry (reference value: 3.88%); format: functional
[5] = system: A549; experiment: Induction of apoptosis in human A549 cells assessed as late apoptotic cells at 1 uM after 72 hrs by annexinV-APC/7-AAD staining based flow cytometry (reference value: 1.81%); format: functional
[6] = system: A549; experiment: Cell cycle arrest in human A549 cells assessed as accumulation at G2 phase after 72 hrs by propidium iodide staining based flow cytometry; format: functional
[7] = system: A549; experiment: Induction of apoptosis in human A549 cells assessed as necrotic cells at 25 uM after 72 hrs by annexinV-APC/7-AAD staining based flow cytometry (Rvb =0.41%); format: functional
[8] = system: A549; experiment: Cell cycle arrest in human A549 cells assessed as accumulation at G2 phase at 1 uM after 72 hrs by propidium iodide staining based flow cytometry (reference value: 3.88%); format: functional
[9] = system: A549; experiment: Induction of apoptosis in human A549 cells assessed as late apoptotic cells at 25 uM after 72 hrs by annexinV-APC/7-AAD staining based flow cytometry (reference value: 1.81%); format: functional
[10] = system: A549; experiment: Induction of apoptosis in human A549 cells assessed as early apoptotic cells at 5 uM after 72 hrs by annexinV-APC/7-AAD staining based flow cytometry (reference value: 5.7%); format: functional
[11] = system: A549; experiment: Cell cycle arrest in human A549 cells assessed as accumulation at G1 phase at 1 uM after 72 hrs by propidium iodide staining based flow cytometry (reference value: 53.66%); format: functional
[12] = system: A549; experiment: Induction of apoptosis in human A549 cells assessed as viable cells at 1 uM after 72 hrs by annexinV-APC/7-AAD staining based flow cytometry (reference value: 92.08%); format: functional; conditions: A549, 72 h, read-out: Activity
[13] = system: A549; experiment: Induction of apoptosis in human A549 cells assessed as viable cells at 5 uM after 72 hrs by annexinV-APC/7-AAD staining based flow cytometry (Rvb =92.08%); format: functional; conditions: A549, 72 h, read-out: Activity
[14] = system: A549; experiment: Cell cycle arrest in human A549 cells assessed as accumulation at S phase at 1 uM after 72 hrs by propidium iodide staining based flow cytometry (reference value: 42.46%); format: functional
[15] = target: T1, Prostaglandin G/H synthase 1 (Bos taurus, UniProt O62664); experiment: Inhibition of COX1 in calf endotheliocyte assessed as 6keto-PGF1alpha production pretreated for 20 mins followed by addition of 10 uM arachidonic acid as substrate for 20 mins by radioimmuno assay
T1 sequence (O62664 whole entry): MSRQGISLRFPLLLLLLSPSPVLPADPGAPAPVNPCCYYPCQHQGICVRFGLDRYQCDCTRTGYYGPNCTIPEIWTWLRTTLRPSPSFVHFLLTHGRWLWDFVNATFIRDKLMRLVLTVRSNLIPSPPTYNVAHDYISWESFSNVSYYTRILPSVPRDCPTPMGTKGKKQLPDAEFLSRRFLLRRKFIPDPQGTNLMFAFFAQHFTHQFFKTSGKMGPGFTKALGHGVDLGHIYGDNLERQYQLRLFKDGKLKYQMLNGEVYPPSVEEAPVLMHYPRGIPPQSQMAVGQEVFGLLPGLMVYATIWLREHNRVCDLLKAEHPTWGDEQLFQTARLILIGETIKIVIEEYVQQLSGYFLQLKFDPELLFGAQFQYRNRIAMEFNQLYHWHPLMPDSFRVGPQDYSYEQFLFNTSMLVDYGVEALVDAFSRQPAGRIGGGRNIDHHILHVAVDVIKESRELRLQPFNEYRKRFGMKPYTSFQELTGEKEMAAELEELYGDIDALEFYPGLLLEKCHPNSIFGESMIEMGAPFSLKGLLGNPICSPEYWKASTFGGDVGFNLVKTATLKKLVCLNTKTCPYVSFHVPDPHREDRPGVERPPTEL
How it was run: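 Endothelial cells from neonatal calf thoracic aorta plated at 1.0×10^6 in DMEM with 10% FBS and grown 24 h at 37 °C in 5% CO₂. Compound or DMSO added for 20 min, then arachidonic acid (10 μM) for another 20 min. 6-keto-PGF1α in the medium quantified by radioimmunoassay. IC50 is the mean of four determinations.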

[16] = Antiproliferative activity against mouse B16F10 cells after 72 hrs by MTT assay; format: functional, cell-based; conditions: B16-F10, 72 h; how it was run: as §1
[17] = system: A549; experiment: Cell cycle arrest in human A549 cells assessed as accumulation at G1 phase at 25 uM after 72 hrs by propidium iodide staining based flow cytometry (reference value: 53.66%); format: functional
[18] = Selectivity index, ratio of IC50 for rat COX2 to IC50 for calf COX1
How it was run: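 Ratio of COX-2 IC50 to COX-1 IC50. COX-2 was measured in rat peritoneal macrophages: 1.0×10^6/well in RPMI 1640 with 5% FCS, grown 24 h, COX-1 inactivated with 1 mM aspirin, COX-2 induced with LPS 1 µg/mL for 6 h, compound added for 30 min, then arachidonic acid 10 µM for 20 min, PGE2 read by EIA. COX-1 was measured in calf aortic endothelial cells by 6-keto-PGF1α radioimmunoassay.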

[19] = system: A549; experiment: Induction of apoptosis in human A549 cells after 3 days by annexinV-APC/7-AAD staining based flow cytometry; format: functional, cell-based
[20] = system: A549; experiment: Induction of apoptosis in human A549 cells assessed as late apoptotic cells at 5 uM after 72 hrs by annexinV-APC/7-AAD staining based flow cytometry (reference value: 1.81%); format: functional
[21] = system: A549; experiment: Cell cycle arrest in human A549 cells assessed as accumulation at S phase at 5 uM after 72 hrs by propidium iodide staining based flow cytometry (reference value: 42.46%); format: functional
[22] = system: A549; experiment: Cell cycle arrest in human A549 cells assessed as accumulation at G1 phase at 5 uM after 72 hrs by propidium iodide staining based flow cytometry (reference value: 53.66%); format: functional
[23] = system: A549; experiment: Induction of apoptosis in human A549 cells assessed as early apoptotic cells at 1 uM after 72 hrs by annexinV-APC/7-AAD staining based flow cytometry (reference value: 5.7%); format: functional

Work on `CS(=O)(=O)c1ccc(-c2nc(SCCCOC(=O)/C=C/c3ccc(O)c(O)c3)nn2-c2ccc(F)cc2)cc1` yielded an Activity [1] of 13.76%, an Activity [2] of 2.14% and an IC50 [3] of 10.1 µM. For the same molecule, the Activity [4] was 20.53%, the Activity [5] was 3.13% and the Activity [6] was “Dose-dependent effect”. The Activity [7] was 1.51%, the Activity [8] was 7.24% and the Activity [9] was 6.15%. The Activity [10] was 23.68%, the Activity [11] was 49.85% and the viability at 1 µM [12] was 86.2%. The viability at 5 µM [13] was 67.8%, the Activity [14] was 42.92% and the IC50 [15] was 12.6 µM. The IC50 [16] was 10.4 µM, the Activity [17] was 47.29% and the Ratio IC50 [18] was 0.014. The Activity [19] was “Dose-dependent effect”, the Activity [20] was 6.37% and the Activity [21] was 40.9%. For the same molecule, the Activity [22] was 45.34% and the Activity [23] was 9.73%.
